Values belong to the compound of their own block, whether it stands above or below them. Active and inactive are the calls of the source. The calls are words filed in the database; no cut-off is given here.
Experiments:
[1] = molecular target: Delta-type opioid receptor (Homo sapiens, UniProt P41143); assay: Agonist activity at human delta opioid receptor expressed in HEK293 cells assessed as inhibition of forskolin-induced cAMP production after 30 mins by HTRF assay; type: functional, cell-based
[2] = molecular target: T1, Mu-type opioid receptor (Homo sapiens, UniProt P35372); assay: Agonist activity at myc-tagged mu opioid receptor (unknown origin) expressed in AtT-20 cells assessed as induction of membrane potential hyperpolarization in presence of 1 uM naloxone; type: cell-based; details: AtT20
In short: (§1)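 Mouse pituitary AtT-20 cells (endogenous GIRK1/GIRK2) electroporated with myc-MOR plasmid or vehicle and seeded. After 24 h, serum-starved 3 h, then loaded with blue membrane potential dye for 0.5 h at 25 °C. Vehicle or compound added and potassium conductance read as fluorescence over about 175 s.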

[3] = molecular target: Mu-type opioid receptor (Rattus norvegicus, UniProt P33535); assay: Displacement of [3H]-naloxone from rat mu opioid receptor expressed in HEK cells after 60 mins; type: cell-based, HEK293
[4] = system: Mus musculus; assay: Analgesic activity in iv dosed wild type B6 mouse assessed as basal tail-flick withdrawal latency; type: functional
In short: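 Tail-flick instrument nociception test in wild-type B6 mice. Basal latency measured first, then compound given iv (20, 18.4 or 25 mg/kg depending on compound). Latency read at 10, 20, 30, 40, 50 and 60 min after dosing, reported as test latency minus basal latency. AUC of the time-response curve calculated; ED50 by up-and-down method. n=6 per group.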

[5] = molecular target: T1, Mu-type opioid receptor; assay: Agonist activity at myc-tagged mu opioid receptor (unknown origin) expressed in AtT-20 cells assessed as induction of membrane potential hyperpolarization; type: cell-based, AtT20; in short: as §1
[6] = system: Mus musculus; assay: Analgesic activity in wild type B6 mouse assessed as basal tail-flick withdrawal latency at 18.4 mg/kg, iv injected with 10 mg/kg, sc naloxone 5 mins before compound dosing; type: functional, organism-based
In short: (§2)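 Wild-type B6 mice, n=6 per group. Basal tail-flick latency measured first. […] Latency read at 10, 20, 30, 40, 50 and 60 min after dosing. Test minus basal latency plotted against time and AUC calculated.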

[7] = molecular target: T1, Mu-type opioid receptor; assay: Agonist activity at human mu opioid receptor expressed in HEK293 cells assessed as inhibition of forskolin-induced cAMP production after 30 mins by HTRF assay; type: functional, cell-based
[8] = molecular target: T1, Mu-type opioid receptor; type: functional, cell-based, CHO-K1
[9] = molecular target: Kappa-type opioid receptor (Homo sapiens, UniProt P41145); assay: Agonist activity at human kappa opioid receptor expressed in HEK293 cells assessed as inhibition of forskolin-induced cAMP production after 30 mins by HTRF assay; type: functional, cell-based
In short: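 HEK293 cells stably expressing the mu, delta or kappa opioid receptor, plus parental cells, at 2000 cells/well in DMEM. Compound in HBSS added with 1 µM forskolin and 100 µM IBMX for 30 min at room temperature. d2-cAMP and anti-cAMP antibody in lysis buffer then added. Read 2 h later: excitation 330 nm, emission 620 and 665 nm.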

[10] = system: Mus musculus; assay: Analgesic activity in wild type B6 mouse assessed as basal tail-flick withdrawal latency at 20 mg/kg, iv injected with 10 mg/kg, sc naloxone 5 mins before compound dosing; type: functional, organism-based; in short: as §2
[11] = system: Mus musculus; assay: Analgesic activity in wild type B6 mouse assessed as basal tail-flick withdrawal latency at 25 mg/kg, iv injected with 10 mg/kg, sc naloxone 5 mins before compound dosing; type: functional, organism-based; in short: as §2

Chain of Delta-type opioid receptor (P41143 whole entry): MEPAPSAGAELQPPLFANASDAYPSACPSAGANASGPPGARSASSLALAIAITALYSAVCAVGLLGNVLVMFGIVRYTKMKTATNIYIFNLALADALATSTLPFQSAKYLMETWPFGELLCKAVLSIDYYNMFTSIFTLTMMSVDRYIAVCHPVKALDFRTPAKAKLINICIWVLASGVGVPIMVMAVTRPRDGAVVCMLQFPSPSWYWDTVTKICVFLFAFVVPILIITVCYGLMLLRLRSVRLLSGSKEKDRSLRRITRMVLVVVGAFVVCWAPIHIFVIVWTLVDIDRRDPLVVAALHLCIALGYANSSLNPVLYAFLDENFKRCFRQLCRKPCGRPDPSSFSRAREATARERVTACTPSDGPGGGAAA
Chain of Kappa-type opioid receptor (P41145 whole entry): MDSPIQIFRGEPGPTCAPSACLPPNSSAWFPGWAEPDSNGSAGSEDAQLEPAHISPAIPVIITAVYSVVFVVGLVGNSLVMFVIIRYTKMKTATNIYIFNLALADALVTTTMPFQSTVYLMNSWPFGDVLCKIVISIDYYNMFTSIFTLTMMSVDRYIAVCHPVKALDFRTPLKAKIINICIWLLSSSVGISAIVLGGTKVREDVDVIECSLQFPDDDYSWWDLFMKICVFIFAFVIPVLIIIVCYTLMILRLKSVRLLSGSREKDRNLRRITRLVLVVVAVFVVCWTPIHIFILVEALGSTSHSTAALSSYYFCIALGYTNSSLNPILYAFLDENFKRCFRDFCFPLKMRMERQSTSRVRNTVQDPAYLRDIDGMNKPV
T1 sequence (P35372 whole entry): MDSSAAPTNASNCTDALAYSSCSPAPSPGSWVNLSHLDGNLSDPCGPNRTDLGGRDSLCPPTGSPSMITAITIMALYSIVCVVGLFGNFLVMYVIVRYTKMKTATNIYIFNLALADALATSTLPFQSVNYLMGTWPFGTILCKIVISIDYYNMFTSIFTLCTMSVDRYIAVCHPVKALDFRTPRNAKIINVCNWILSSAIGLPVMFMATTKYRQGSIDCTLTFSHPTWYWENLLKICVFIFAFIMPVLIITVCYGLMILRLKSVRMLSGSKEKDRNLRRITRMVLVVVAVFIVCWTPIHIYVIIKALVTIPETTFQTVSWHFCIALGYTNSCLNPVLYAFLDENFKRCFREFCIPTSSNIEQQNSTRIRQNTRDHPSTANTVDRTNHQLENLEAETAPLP
Chain of Mu-type opioid receptor (Rattus norvegicus, UniProt P33535) (P33535 whole entry): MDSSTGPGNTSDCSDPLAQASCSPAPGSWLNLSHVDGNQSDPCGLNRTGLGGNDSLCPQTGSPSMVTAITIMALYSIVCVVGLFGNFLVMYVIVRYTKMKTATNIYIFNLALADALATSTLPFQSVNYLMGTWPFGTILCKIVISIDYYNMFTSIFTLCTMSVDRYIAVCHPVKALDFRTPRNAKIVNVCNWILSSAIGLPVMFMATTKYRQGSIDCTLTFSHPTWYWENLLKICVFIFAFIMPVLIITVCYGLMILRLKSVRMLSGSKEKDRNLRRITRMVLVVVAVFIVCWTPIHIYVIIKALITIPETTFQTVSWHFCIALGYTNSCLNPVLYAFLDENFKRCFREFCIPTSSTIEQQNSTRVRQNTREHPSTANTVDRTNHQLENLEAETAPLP

Structure (SMILES): Cc1nn(-c2ccc(Cl)cc2Br)c2c1C(=O)CC(C)(C)C2
IC50 [1]: 3.38 µM | Activity [2]: inactive | Ki [3]: 0.61 µM | ED50 [4]: 10.9 mg/kg | EC50 [5]: 0.1 µM | Activity [6]: inactive | IC50 [7]: 3.3 µM | EC50 [8]: 0.041 µM | IC50 [9]: 0.57 µM

Structure (SMILES): Cc1nn(-c2ccc(Br)cc2)c2c1C(=O)CC(C)(C)C2
EC50 [8]: 9.91 µM

Structure (SMILES): COC(=O)c1ccc(-n2nc(C)c3c2CC(C)(C)CC3=O)cc1
EC50 [8]: 10 µM

Structure (SMILES): Cc1n[nH]c2c1C(=O)CC(C)(C)C2
EC50 [8]: > 100 µM

Structure (SMILES): Cc1nn(-c2ccc(Br)cc2Br)c2c1C(O)CC(C)(C)C2 (stereo not given)
IC50 [1]: > 100 µM | Ki [3]: > 100 µM | IC50 [7]: 3.38 µM | EC50 [8]: 0.1 µM | IC50 [9]: 1.1 µM

Structure (SMILES): Cc1nn(-c2ccc(Br)cc2Br)c2c1C(=O)CC(C)(C)C2
IC50 [1]: 1.69 µM | Activity [2]: inactive | Ki [3]: 0.47 µM | Activity [10]: inactive | ED50 [4]: 8.4 mg/kg | EC50 [5]: 5.49 µM | IC50 [7]: 0.73 µM | EC50 [8]: 0.041 µM | IC50 [9]: 0.41 µM

Structure (SMILES): CCOC(=O)c1ccccc1-n1nc(C)c2c1CC(C)(C)CC2=O
EC50 [8]: 30.2 µM

Structure (SMILES): Cc1cc(Cl)ccc1-n1nc(C)c2c1CC(C)(C)CC2=O
Ki [3]: > 100 µM | EC50 [8]: 0.37 µM

Structure (SMILES): Cc1ccc(-n2nc(C)c3c2CC(C)(C)CC3=O)c(C)c1
Ki [3]: 3.93 µM | EC50 [8]: 0.37 µM

Structure (SMILES): Cc1ccc(-n2nc(C)c3c2CC(C)(C)CC3=O)c(Br)c1
IC50 [1]: > 100 µM | Activity [2]: inactive | Ki [3]: 0.74 µM | ED50 [4]: 26.6 mg/kg | Activity [11]: inactive | EC50 [5]: 0.2 µM | IC50 [7]: 6 µM | EC50 [8]: 0.041 µM | IC50 [9]: 0.37 µM

Structure (SMILES): Cc1nn(-c2ccc(Cl)cc2)c2c1C(=O)CC(C)(C)C2
EC50 [8]: 13.6 µM

Structure (SMILES): CC1(C)CC(=O)c2c(C(F)(F)F)nn(-c3ccc(Cl)cc3Cl)c2C1
EC50 [8]: 1.54 µM

Structure (SMILES): CC1(C)CC(=O)c2c(C3CC3)nn(-c3ccc(Cl)cc3Cl)c2C1
Ki [3]: 1.3 µM | EC50 [8]: 0.37 µM

Structure (SMILES): Cc1nn(-c2ccc(Cl)cc2Cl)c2c1C(=O)CCC2
EC50 [8]: 13.6 µM

Structure (SMILES): Cc1nn(-c2ccc(F)cc2F)c2c1C(=O)CC(C)(C)C2
EC50 [8]: 10.3 µM

Structure (SMILES): Cc1cccc(-n2nc(C)c3c2CC(C)(C)CC3=O)c1C
EC50 [8]: 8.9 µM

Structure (SMILES): Cc1ccc(C)c(-n2nc(C)c3c2CC(C)(C)CC3=O)c1
EC50 [8]: 10 µM

Structure (SMILES): COc1ccc(-n2nc(C)c3c2CC(C)(C)CC3=O)cc1
EC50 [8]: 18.4 µM

More lines, now with the values ahead:

EC50 [8]: 1.12 µM
Structure (SMILES): Cc1nn(-c2ccccc2Br)c2c1C(=O)CC(C)(C)C2

EC50 [8]: 2.28 µM
Structure (SMILES): Cc1nn(-c2ccccc2Cl)c2c1C(=O)CC(C)(C)C2

IC50 [1]: 10 µM | IC50 [7]: 7.89 µM | EC50 [8]: 0.15 µM | IC50 [9]: 2.65 µM
Structure (SMILES): Cc1nn(-c2ccc(Cl)cc2Cl)c2c1C(=O)CC(C)(C)C2

EC50 [8]: > 100 µM
Structure (SMILES): Cc1nn(-c2cccc(Cl)c2)c2c1C(=O)CC(C)(C)C2

EC50 [8]: 4.72 µM
Structure (SMILES): Cc1ccccc1-n1nc(C)c2c1CC(C)(C)CC2=O

EC50 [8]: 19 µM
Structure (SMILES): CCc1ccccc1-n1nc(C)c2c1CC(C)(C)CC2=O

EC50 [8]: 2.89 µM
Structure (SMILES): Cc1nn(-c2cc(Cl)ccc2Cl)c2c1C(=O)CC(C)(C)C2

EC50 [8]: > 100 µM
Structure (SMILES): Cc1nn(-c2ccccc2)c2c1C(=O)CC(C)(C)C2

From ChEMBL document CHEMBL3351626, “Discovery, structure-activity relationship studies, and anti-nociceptive effects of 1-phenyl-3,6,6-trimethyl-1,5,6,7-tetrahydro-4H-indazol-4-one as novel opioid receptor agonists” (Bioorg Med Chem, 2014)
